Source: ChEMBL document CHEMBL1629599, “A small-molecule screen identifies the antipsychotic drug pimozide as an inhibitor of Listeria monocytogenes infection” (2009)
Activity calls are given as the source filed them. The calls are words filed in the database; no cut-off is given here.

Experiments:
Listeria monocytogenes [1] = assay: Inhibition of internalization of Listeria monocytogenes 10403S into murine bone marrow macrophages pretreated at 2.5 to 20 uM for 2 hrs; assay type: functional
Procedure, shortened: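 Bone marrow macrophages are pretreated 2 h with twofold compound dilutions, then infected with wild-type 10403S at MOI 10:1. Extracellular bacteria are killed with 50 µg/ml gentamicin at 30 min. At 90 min, cells are lysed and intracellular CFU enumerated. Three experiments in triplicate, fitted by linear regression.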

Listeria monocytogenes [2] = assay: Antimicrobial activity against Listeria monocytogenes DH-L1252 infected in murine bone marrow macrophages assessed as intracellular bacterial replication upto 10 hrs; assay type: functional, organism-based
Procedure, shortened: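 BALB/c bone marrow macrophages (4 × 10^5/well) are pretreated 2 h with 18.1 µM compound or DMSO, then infected with washed wild-type 10403S at MOI 1:2 in the presence of compound. At 1 h, medium with 5 µg/ml gentamicin plus compound is added. At set times, cells are lysed in 0.1% Triton X-100 and lysates plated on LB agar for CFU. Triplicates.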

Listeria monocytogenes [3] = assay: Antimicrobial activity against Listeria monocytogenes 10403S infected in L2 cells assessed as decrease in number of plaque formation at 18.1 uM after 1 hr; assay type: functional, cell-based
Listeria monocytogenes [4] = assay: Antimicrobial activity against Listeria monocytogenes DH-L1252 infected in murine bone marrow macrophages assessed as decrease in growth rate at 18.1 uM after 6 hrs; assay type: functional, organism-based
Listeria monocytogenes [5] = assay: Inhibition of internalization of Listeria monocytogenes 10403S into murine Raw 264.7 cells pretreated at 18.1 uM for 2 hrs; assay type: functional; conditions: RAW264.7
Procedure, shortened: (§1)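 J774 or RAW 264.7 cells (4 × 10^5/well) are pretreated 2 h with 18.1 µM compound or DMSO, then infected with washed wild-type 10403S at MOI 10:1 with compound. At 30 min, medium with 50 µg/ml gentamicin plus compound is added. At 90 min, cells are lysed in 0.1% Triton X-100 and intracellular CFU plated on LB agar. Triplicates.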

Listeria monocytogenes [6] = assay: Antimicrobial activity against Listeria monocytogenes 10403S infected in L2 cells assessed as intracellular bacterial replication; assay type: functional, cell-based
Procedure, shortened: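 L2 fibroblasts (2 × 10^5/well, seeded 24 h before) are pretreated 2 h with 18.1 µM compound or DMSO. They are then infected with washed wild-type 10403S grown 14–16 h at 30°C in BHI, in antibiotic-free medium with compound. At 1 h, medium with 50 µg/ml gentamicin plus compound is added. At set times, cells are lysed in 0.1% Triton X-100 and lysates plated on LB agar for CFU. Triplicates.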

Listeria monocytogenes [7] = assay: Inhibition of internalization of Listeria monocytogenes 10403S into murine J774 cells pretreated at 18.1 uM for 2 hrs; assay type: functional; procedure, shortened: as §1
Listeria monocytogenes [8] = assay: Antimicrobial activity against Listeria monocytogenes DH-L1252 infected in murine bone marrow macrophages assessed as log reduction in intracellular bacterial count upto 10 hrs; assay type: functional
Procedure, shortened: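 BALB/c bone-marrow macrophages were seeded at 4 × 10^5/well 24 h ahead and pretreated 2 h with 18.1 µM drug or DMSO. They were infected at MOI 1:2 in antibiotic-free medium with washed Listeria grown 14–16 h in BHI at 30°C without shaking, with drug present throughout. At 1 h, 5 µg/ml gentamicin was added. At each time point cells were lysed in 0.1% Triton X-100 and CFU counted on LB agar, in triplicate.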

Listeria monocytogenes [9] = assay: Antimicrobial activity against Listeria monocytogenes 10403S infected in L2 cells assessed as decrease in plaque size at 18.1 uM after 1 hr; assay type: functional; conditions: L2, 1 h
Procedure, shortened: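 Wild-type L. monocytogenes grown 14–16 h, PBS-washed, infects L2 fibroblast monolayers (2 × 10^6 cells/well, seeded 24 h before) at MOI 1:5 after 2 h compound or DMSO pretreatment. At 1 h, wash and add agarose overlay with 30 µg/ml gentamicin plus 18.1 µM compound. Neutral red overlay added at 72 h. Plates scanned at 96 h; diameters of 10 plaques per well expressed as percent of DMSO; three independent experiments.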

Listeria monocytogenes [10] = assay: Inhibition of Listeria monocytogenes 10403S entry into murine bone marrow macrophages at 18.1 uM after 30 mins in calcium-free medium; assay type: functional; conditions: 0.5 h
Procedure, shortened: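 Bone marrow macrophages are preincubated 30 min in calcium-free buffer (NaCl, KCl, MgCl2, 0.1 mM EGTA, glucose, HEPES, pH 7.35) with 18.1 µM compound or DMSO. They are then infected with wild-type 10403S for 15 min. Calcium-free medium with 50 µg/ml gentamicin plus compound is added. At 45 min, cells are lysed and intracellular CFU plated on LB agar. Triplicates.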

Listeria monocytogenes [11] = assay: Inhibition of internalization of Listeria monocytogenes DH-L1252 into murine bone marrow macrophages assessed as reduction in vacuolar escape of bacteria using phalloidin staining; assay type: functional
Procedure, shortened: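 Bone marrow macrophages on coverslips are treated 2 h with 18.1 µM compound or DMSO, then infected 30 min at MOI 10:1 with GFP 10403S grown to OD600 ~0.5 at 37°C. Gentamicin (50 µg/ml) plus compound is added. At 90 min, cells are fixed and stained with Texas Red-phalloidin and Hoechst. At least 100 bacteria per coverslip are scored as percent F-actin-associated.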

Listeria monocytogenes [12] = assay: Antimicrobial activity against Listeria monocytogenes DH-L1252 infected in murine bone marrow macrophages assessed as decrease in GFP reporter gene expression at 18.1 uM after 15 hrs; assay type: functional, organism-based
Procedure, shortened: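 Primary BALB/c bone marrow macrophages (differentiated 6 days with L929 supernatant) are treated with 18.1 µM compound or DMSO, then infected with GFP-expressing 10403S (DH-L1252) at MOI 1:2. Extracellular bacteria are killed with 5 µg/ml gentamicin after 1 h. At 15 h post-infection, cells are fixed with paraformaldehyde and Hoechst-stained, and GFP is imaged by automated microscopy. Three independent infections in duplicate.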

Escherichia coli = assay: Inhibition of internalization of Escherichia coli K-12 into murine murine bone marrow macrophages pretreated at 18.1 uM for 2 hrs; assay type: functional
Procedure, shortened: (§2)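 Gentamicin protection assay: bone marrow macrophages (4 × 10^5/well) pretreated 2 h with 18.1 µM compound or DMSO, then infected with B. subtilis 3610 (MOI 1.5:1), Salmonella Typhimurium IR715 (MOI 20:1) or E. coli K12 MM294 (MOI 20:1), all grown in LB at 37°C. After 30 min, 50 µg/ml gentamicin plus compound added; lysed at 90 min; CFU on LB agar; triplicates.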

Bacillus subtilis = assay: Inhibition of internalization of Bacillus subtilis into murine murine bone marrow macrophages pretreated at 18.1 uM for 2 hrs; assay type: functional; procedure, shortened: as §2
Salmonella typhimurium = assay: Inhibition of internalization of Salmonella enterica serovar Typhimurium into murine murine bone marrow macrophages pretreated at 18.1 uM for 2 hrs; assay type: functional, Salmonella enterica subsp. enterica serovar Typhimurium; procedure, shortened: as §2

SMILES: O=c1[nH]c2ccccc2n1C1CCN(CCCC(c2ccc(F)cc2)c2ccc(F)cc2)CC1 [PIMOZIDE]
- inhibition (Listeria monocytogenes [1]): Dose-dependent effect
- Activity (Listeria monocytogenes [2]): inactive
- inhibition (Listeria monocytogenes [3]): Active
- Activity (Listeria monocytogenes [4]): inactive
- inhibition at 18.1 µM (Listeria monocytogenes [5]): 95%
- Activity (Listeria monocytogenes [6]): inactive
- inhibition at 18.1 µM (Listeria monocytogenes [7]): 75%
- FC (Listeria monocytogenes [8]): 1
- inhibition at 18.1 µM (Listeria monocytogenes [9]): 47.1%
- inhibition at 18.1 µM (Listeria monocytogenes [10]): 95%
- inhibition (INH) (Listeria monocytogenes [11]): 26.3%
- Activity (Listeria monocytogenes [12]): Active
- inhibition at 18.1 µM (Escherichia coli): 60%
- inhibition at 18.1 µM (Bacillus subtilis): 73%
- inhibition at 18.1 µM (Salmonella typhimurium): 64%
